Reference: ChEMBL document CHEMBL3853294, “Design, synthesis and biological evaluation of novel HSP70 inhibitors: N, N'-disubstituted thiourea derivatives” (Eur J Med Chem, 2016)

What was measured:
[1] = target: Chaperone protein DnaK (Escherichia coli) (UniProt P0A6Y8); experiment: Inhibition of Escherichia coli DnaK ATPase activity at 200 uM incubated on shaker for 10 mins followed by 30 mins incubation by malachite green reagent based colorimetric assay
[2] = target: Chaperone protein DnaK (Escherichia coli) (UniProt P0A6Y8); experiment: Inhibition of Escherichia coli DnaK ATPase activity incubated on shaker for 10 mins followed by 30 mins incubation by malachite green reagent based colorimetric assay
BT-474 [3] = experiment: Potentiation of lapatinib-induced growth inhibition of human BT474 cells assessed as coefficient of drug interaction after 72 hrs by cell titer-glo based luminescence assay; format: functional
[4] = Growth inhibition of human BT474 cells at 10 uM after 72 hrs by cell titer-glo based luminescence assay; set-up: species or system BT-474; settings: read-out: GI
How it was run: (§1)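 Cells were trypsinised and seeded at 5000 cells/well, then cultured 24 h at 37 °C. Compound was added at 10 µM, alone or with 1 µM lapatinib, and incubated 72 h at 37 °C. CellTiter-Glo reagent was added at a volume equal to the medium, followed by 3 min shaking and 10 min at room temperature. Luminescence (ATP) was read and normalised to the blank control group.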

Homo sapiens [5] = species: Homo sapiens; experiment: Inhibition of HSP70 in human BT/LapR1.0 cells assessed as potentiation of 1 uM of lapatinib-induced growth inhibition after 72 hrs by measuring coefficient of drug interaction by cell titer-glo based luminescence assay
Homo sapiens [6] = species: Homo sapiens; experiment: Inhibition of HSP70 in human BT/LapR1.0 cells assessed as potentiation of 1 uM of lapatinib-induced growth inhibition at 10 uM after 72 hrs by cell titer-glo based luminescence assay
How it was run: as §1

BT-474 [7] = experiment: Potentiation of lapatinib-induced growth inhibition of human BT474 cells at 10 uM after 72 hrs by cell titer-glo based luminescence assay; format: functional; settings: BT-474, 72 h, read-out: GI
How it was run: as §1

[8] = Growth inhibition of human BT/LapR1.0 cells at 10 uM after 72 hrs by cell titer-glo based luminescence assay; settings: read-out: GI
How it was run: as §1

SMILES	inhibition [1] [%]	inhibition [2]	Activity (BT-474 [3])	inhibition at 72 h, 10 µM [4] [%]	Activity (Homo sapiens [5])	growth inhibition (GI) (Homo sapiens [6]) [%]	inhibition of growth at 10 µM (BT-474 [7]) [%]	inhibition at 72 h, 10 µM [8] [%]
N#Cc1ccc(COC[C@H]2O[C@@H](n3c(NCc4ccc(Cl)c(Cl)c4)nc4c(N)ncnc43)[C@H](O)[C@@H]2O)cc1	43	Dose-dependent effect	–	–	–	–	–	–
COc1ccc(-c2nc(-c3cc(C(F)(F)F)cc(C(F)(F)F)c3)n(Cc3ccc(C(N)=O)cc3)c2-c2ccc(OC)cc2)cc1	53	Dose-dependent effect	–	–	–	–	–	–
COc1cc(/C=C/C(=O)NC(NC(=O)Nc2ccccn2)C(C)C)cc(OC)c1OC (stereo unspecified)	< 20	–	<1	12.4	< 1	57.6	86.2	18.2
